Measured values from ChEMBL document CHEMBL1122831, “Synthesis and structure-activity relationships of novel arylfluoroquinolone antibacterial agents” (1985).
≈ marks a conversion by molar mass, not a printed value.

Assays:
Format in all cases: functional
[1] = test system: Klebsiella pneumoniae; assay: Minimum inhibition concentration in vitro determined against Klebsiella pneumoniae 8045
How it was run: (§1)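 Agar dilution on brain-heart infusion (BHI) agar with twofold dilutions from a 2000 µg/mL stock, giving final test concentrations of 200-0.005 µg/mL. Organisms were grown overnight in BHI broth at 36 °C, and about 10⁴ organisms were inoculated per plate. Plates were incubated 18 h at 36 °C. MIC was the lowest concentration with no visible growth.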

[2] = test system: Enterococcus faecium; assay: Minimum inhibition concentration in vitro determined against Streptococcus faecium ATCC 8043; how it was run: as §1
[3] = test system: Acinetobacter; assay: Minimum inhibition concentration in vitro determined against Acinetobacter sp CMX669; how it was run: as §1
[4] = test system: Streptococcus pyogenes; assay: Minimum inhibition concentration in vitro determined against Streptococcus pyogenes 930; how it was run: as §1
[5] = test system: Escherichia coli; assay: Minimum inhibition concentration in vitro determined against Escherichia coli juhl; conditions: Escherichia coli; read-out: MIC; how it was run: as §1
[6] = test system: Staphylococcus aureus; assay: Minimum inhibition concentration in vitro determined against Staphylococcus aureus ATCC 6538P; how it was run: as §1
[7] = test system: Staphylococcus aureus; assay: Minimum inhibition concentration in vitro determined against Staphylococcus aureus CMX 686B; how it was run: as §1
[8] = test system: Pseudomonas aeruginosa; assay: Minimum inhibition concentration in vitro determined against Pseudomona aeruginosa K799/WT; how it was run: as §1
[9] = test system: Pseudomonas aeruginosa; assay: Minimum inhibition concentration in vitro determined against Pseudomona aeruginosa 5007; how it was run: as §1
[10] = test system: Staphylococcus epidermidis; assay: Minimum inhibition concentration in vitro determined against Staphylococcus epidermidis 3519; how it was run: as §1
[11] = test system: Klebsiella aerogenes; assay: Minimum inhibition concentration in vitro determined against Enterobacteri aerogenes ATCC 13048; how it was run: as §1

| Structure (SMILES) | MIC [1] [µg/mL] | MIC [2] [µg/mL] | MIC [3] [µg/mL] | MIC [4] [µg/mL] | MIC [5] [µg/mL] | MIC [6] [µg/mL] | MIC [7] [µg/mL] | MIC [8] [µg/mL] | MIC [9] [µg/mL] | MIC [10] [µg/mL] | MIC [11] [µg/mL] |
| --- | --- | --- | --- | --- | --- | --- | --- | --- | --- | --- | --- |
| O=C(O)c1cn(-c2ccccc2)c2cc(N3CCNCC3)c(F)cc2c1=O |  | 12.5 (≈ 34 µM) | 0.78 (≈ 2.12 µM) | 1.56 (≈ 4.25 µM) | 0.2 (≈ 0.544 µM) | 0.39 (≈ 1.06 µM) | 0.39 (≈ 1.06 µM) | 1.56 (≈ 4.25 µM) | 0.78 (≈ 2.12 µM) | 1.56 (≈ 4.25 µM) | 0.39 (≈ 1.06 µM) |
| CN(C)C1CCN(c2cc3c(cc2F)c(=O)c(C(=O)O)cn3-c2ccc(F)cc2)C1 (stereo not given) | 0.2 (≈ 0.484 µM) | 25 (≈ 60.5 µM) | 0.78 (≈ 1.89 µM) | 3.1 (≈ 7.5 µM) | 0.39 (≈ 0.943 µM) | 0.39 (≈ 0.943 µM) | 0.39 (≈ 0.943 µM) | 12.5 (≈ 30.2 µM) | 25 (≈ 60.5 µM) | 0.39 (≈ 0.943 µM) | 0.78 (≈ 1.89 µM) |
| Cc1cccc(C)c1-n1cc(C(=O)O)c(=O)c2cc(F)c(N3CCN(C)CC3)cc21 | > 100 | > 100 | > 100 | > 100 | > 100 | > 100 | > 100 | > 100 | > 100 | > 100 | > 100 |
| CCCCN1CCN(c2cc3c(cc2F)c(=O)c(C(=O)O)cn3-c2ccc(F)cc2)CC1 | 0.39 (≈ 0.883 µM) | 12.5 (≈ 28.3 µM) | 3.1 (≈ 7.02 µM) | 6.2 (≈ 14 µM) | 1.56 (≈ 3.53 µM) | 0.78 (≈ 1.77 µM) | 0.78 (≈ 1.77 µM) | 12.5 (≈ 28.3 µM) | 12.5 (≈ 28.3 µM) | 1.56 (≈ 3.53 µM) | 1.56 (≈ 3.53 µM) |
| CCC(=O)N1CCN(c2cc3c(cc2F)c(=O)c(C(=O)O)cn3-c2ccc(F)cc2)CC1 | 0.78 (≈ 1.77 µM) | 6.2 (≈ 14 µM) | 6.2 (≈ 14 µM) | 1.56 (≈ 3.53 µM) | 1.56 (≈ 3.53 µM) | 0.2 (≈ 0.453 µM) | 0.2 (≈ 0.453 µM) | 12.5 (≈ 28.3 µM) | 12.5 (≈ 28.3 µM) | 0.78 (≈ 1.77 µM) | 3.1 (≈ 7.02 µM) |

More lines, now with the values ahead:

| MIC [1] [µg/mL] | MIC [2] [µg/mL] | MIC [3] [µg/mL] | MIC [4] [µg/mL] | MIC [5] [µg/mL] | MIC [6] [µg/mL] | MIC [7] [µg/mL] | MIC [8] [µg/mL] | MIC [9] [µg/mL] | MIC [10] [µg/mL] | MIC [11] [µg/mL] | Structure (SMILES) |
| --- | --- | --- | --- | --- | --- | --- | --- | --- | --- | --- | --- |
| 1.56 (≈ 4.06 µM) | 3.1 (≈ 8.06 µM) | 1.56 (≈ 4.06 µM) | 1.56 (≈ 4.06 µM) | 1.56 (≈ 4.06 µM) | 0.2 (≈ 0.52 µM) | 0.2 (≈ 0.52 µM) | 6.2 (≈ 16.1 µM) | 6.2 (≈ 16.1 µM) | 0.39 (≈ 1.01 µM) | 3.1 (≈ 8.06 µM) | O=C(O)c1cn(-c2ccc(F)cc2)c2cc(N3CCCCC3)c(F)cc2c1=O |
| 0.39 (≈ 1.05 µM) | 0.78 (≈ 2.11 µM) | 0.78 (≈ 2.11 µM) | 0.78 (≈ 2.11 µM) | 0.78 (≈ 2.11 µM) | 0.1 (≈ 0.27 µM) | 0.1 (≈ 0.27 µM) | 1.56 (≈ 4.21 µM) | 1.56 (≈ 4.21 µM) | 0.2 (≈ 0.54 µM) | 0.78 (≈ 2.11 µM) | O=C(O)c1cn(-c2ccc(F)cc2)c2cc(N3CCCC3)c(F)cc2c1=O |
| 1.56 (≈ 3.65 µM) | 3.1 (≈ 7.25 µM) | 12.5 (≈ 29.2 µM) | 1.56 (≈ 3.65 µM) | 1.56 (≈ 3.65 µM) | 0.2 (≈ 0.468 µM) | 0.2 (≈ 0.468 µM) | 12.5 (≈ 29.2 µM) | 12.5 (≈ 29.2 µM) | 0.78 (≈ 1.82 µM) | 3.1 (≈ 7.25 µM) | CC(=O)N1CCN(c2cc3c(cc2F)c(=O)c(C(=O)O)cn3-c2ccc(F)cc2)CC1 |
| 0.39 (≈ 0.977 µM) | 1.56 (≈ 3.91 µM) | 12.5 (≈ 31.3 µM) | 0.78 (≈ 1.95 µM) | 0.39 (≈ 0.977 µM) | 0.2 (≈ 0.501 µM) | 0.39 (≈ 0.977 µM) | 3.1 (≈ 7.76 µM) | 6.2 (≈ 15.5 µM) | 0.78 (≈ 1.95 µM) | 1.56 (≈ 3.91 µM) | O=C1CN(c2cc3c(cc2F)c(=O)c(C(=O)O)cn3-c2ccc(F)cc2)CCN1 |
| 0.39 (≈ 0.969 µM) | 0.78 (≈ 1.94 µM) | 0.78 (≈ 1.94 µM) | 0.78 (≈ 1.94 µM) | 0.78 (≈ 1.94 µM) | 0.05 (≈ 0.124 µM) | 0.05 (≈ 0.124 µM) | 3.1 (≈ 7.7 µM) | 3.1 (≈ 7.7 µM) | 0.1 (≈ 0.248 µM) | 0.78 (≈ 1.94 µM) | O=C(O)c1cn(-c2ccc(F)cc2)c2cc(N3CCSCC3)c(F)cc2c1=O |
| 0.2 (≈ 0.484 µM) | 0.78 (≈ 1.89 µM) | 0.39 (≈ 0.943 µM) | 0.39 (≈ 0.943 µM) | 0.39 (≈ 0.943 µM) | 0.1 (≈ 0.242 µM) | 0.2 (≈ 0.484 µM) | 0.78 (≈ 1.89 µM) | 1.56 (≈ 3.77 µM) | 0.2 (≈ 0.484 µM) | 0.39 (≈ 0.943 µM) | CN1CCN(c2cc3c(cc2F)c(=O)c(C(=O)O)cn3-c2ccc(F)cc2)CC1=O |
